In ChEMBL document CHEMBL1122483, “Synthesis and antihypertensive activity of substituted trans-4-amino-3,4-dihydro-2,2-dimethyl-2H-1-benzopyran-3-ols” (1983):

Legend:
[1] = test system: Rattus norvegicus; experiment: Maximum fall in systolic blood pressure, intervals from 1 to 6 hours at a dose of 100 mg/kg administered per orally; format: functional, Artery; conditions: route oral
Summary of the method: (§1)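 DOCA/NaCl-treated hypertensive rats, kept at least 2 months after surgery (body weight 300–450 g), selected at systolic pressure of 160 mmHg or more. Compound given orally by dosing needle into the esophagus as a solution or suspension in 1% w/v methylcellulose. Systolic pressure measured by tail-cuff in restrained rats at 33.5 °C, before dosing and at intervals from 1 to 6 h; each reading was the mean of at least six recordings.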

[2] = test system: Rattus norvegicus; experiment: Maximum fall in systolic blood pressure, intervals from 1 to 6 hours at a dose of 10 mg/kg administered per orally; format: functional, Artery; conditions: route oral; summary of the method: as §1
[3] = test system: Rattus norvegicus; experiment: Maximum fall in systolic blood pressure at interval from 1 to 6 hours at a dose of 1 mg/kg when administered perorally in rats; format: functional, Artery; conditions: route oral; summary of the method: as §1
[4] = test system: Rattus norvegicus; experiment: Maximum fall in systolic blood pressure at interval from 1 to 6 hours at a dose of 3 mg/kg when administered perorally in rats; format: functional, Artery; conditions: route oral; summary of the method: as §1
[5] = test system: Rattus norvegicus; experiment: Maximum fall in systolic blood pressure at interval from 1 to 6 hours at a dose of 30 mg/kg when administered perorally in rats; format: functional, Artery; conditions: route oral; summary of the method: as §1
[6] = test system: Rattus norvegicus; experiment: Maximum fall in systolic blood pressure at interval from 1 to 6 hours at a dose of 0.3 mg/kg when administered perorally in rats; format: functional, Artery; conditions: route oral; summary of the method: as §1
[7] = test system: Rattus norvegicus; experiment: Maximum fall in systolic blood pressure at interval from 1 to 6 hours at a dose of 300 mg/kg when administered perorally in rats; format: functional, Artery; conditions: route oral; summary of the method: as §1
[8] = species on record: Rattus norvegicus; experiment: Compound was tested at 9.7e-6M for inhibition of spontaneous activity in rat isolated portal vein

SMILES	Max fall in blood pressure [1] [mmHg]	Max fall in blood pressure [2] [mmHg]	Max fall in blood pressure [5] [mmHg]	other results
CC1(C)Oc2ccc(C(N)=O)cc2[C@@H](N2CCCC2)[C@@H]1O.CS(=O)(=O)O	21	–	–	–
CC(=O)Nc1ccc2c(c1)[C@@H](N1CCCCC1)[C@H](O)C(C)(C)O2.CS(=O)(=O)O	14	6	–	–
CC1(C)Oc2ccc([N+](=O)[O-])cc2[C@@H](N2C3CCCC2CCC3)[C@@H]1O.CS(=O)(=O)O	–	20	–	–
CC1(C)Oc2ccc([N+](=O)[O-])cc2[C@@H](N2CCCC2)[C@@H]1O.CS(=O)(=O)O	–	98	–	Max fall in blood pressure [3]: 52 mmHg; Max fall in blood pressure [4]: 79 mmHg
C/C(=N\O)c1ccc2c(c1)[C@@H](N1CCCCC1)[C@H](O)C(C)(C)O2.CS(=O)(=O)O	74	17	80	–
CC1(C)Oc2ccc([N+](=O)[O-])cc2[C@@H](NC2CC2)[C@@H]1O.CS(=O)(=O)O	95	31	–	–
COC(=O)c1ccc2c(c1)[C@@H](N1CCCC1)[C@H](O)C(C)(C)O2.CS(=O)(=O)O	–	58	65	Max fall in blood pressure [4]: 14 mmHg
CC(C)(C)N[C@@H]1c2cc([N+](=O)[O-])ccc2OC(C)(C)[C@H]1O.CS(=O)(=O)O	7	–	–	–
CS(=O)(=O)O.Cc1c([N+](=O)[O-])ccc2c1OC(C)(C)[C@@H](O)[C@@H]2N1CCCCC1	39	–	–	–
CC1(C)Oc2ccc([N+](=O)[O-])cc2[C@@H](N2CCCCC2)[C@@H]1O.CS(=O)(=O)O	–	105	–	Max fall in blood pressure [3]: 28 mmHg; Max fall in blood pressure [4]: 73 mmHg
CC1(C)Oc2ccc(C(=O)O)cc2[C@@H](N2CCCC2)[C@@H]1O	–	2	–	–
CC1(C)Oc2cc([N+](=O)[O-])ccc2[C@@H](N2CCCC2)[C@@H]1O.CS(=O)(=O)O	–	99	–	Max fall in blood pressure [3]: 44 mmHg; Max fall in blood pressure [4]: 90 mmHg
CC1(C)Oc2c(ccc3ccccc23)[C@@H](N2CCCC2)[C@@H]1O	4	–	–	–
CC1(C)Oc2ccc(C(N)=O)cc2[C@@H](N2CCCCC2)[C@@H]1O.CS(=O)(=O)O	30	9	–	–
CN[C@@H]1c2cc([N+](=O)[O-])ccc2OC(C)(C)[C@H]1O.Cl	43	–	21	–
COc1ccc2c(c1)[C@@H](N1CCCC1)[C@H](O)C(C)(C)O2.Cl	17	–	29	–
CC1(C)Oc2ccc(Cl)cc2[C@@H](N2CCCCC2)[C@@H]1O.Cl	69	–	7	–
CC1(C)Oc2cccc(C#N)c2[C@@H](N2CCCCC2)[C@@H]1O.Cl	33	13	–	–
CC1(C)Oc2ccc(C#N)cc2[C@@H](N2CCCCC2)[C@@H]1O.Cl	–	107	–	Max fall in blood pressure [3]: 35 mmHg; Max fall in blood pressure [6]: 29 mmHg; Max fall in blood pressure [4]: 88 mmHg
CC1(C)Oc2ccc([N+](=O)[O-])cc2[C@@H](N2CCCCCC2)[C@@H]1O.Cl	96	17	–	–
CC1(C)Oc2cc([N+](=O)[O-])ccc2[C@@H](N2CCCCC2)[C@@H]1O.Cl	79	48	–	Max fall in blood pressure [4]: 18 mmHg
CCN(CC)[C@@H]1c2cc([N+](=O)[O-])ccc2OC(C)(C)[C@H]1O.Cl	54	–	34	–
Cc1ccc2c(c1)[C@@H](N1CCCCC1)[C@H](O)C(C)(C)O2.Cl	43	34	44	–
CC1(C)Oc2ccc([N+](=O)[O-])cc2[C@@H](NCCCO)[C@@H]1O.Cl	28	–	–	–
CC1(C)Oc2cc(C#N)ccc2[C@@H](N2CCCCC2)[C@@H]1O.Cl	33	–	7	–

SMILES	Max fall in blood pressure [1] [mmHg]	Max fall in blood pressure [2] [mmHg]	Max fall in blood pressure [5] [mmHg]	other results
CC1(C)Oc2ccc(F)cc2[C@@H](N2CCCCC2)[C@@H]1O.Cl	26	16	–	–
CC(=O)c1ccc2c(c1)[C@@H](N1CCCCC1)[C@H](O)C(C)(C)O2.Cl	127	51	65	Max fall in blood pressure [4]: 12 mmHg
CC1CCN([C@@H]2c3cc([N+](=O)[O-])ccc3OC(C)(C)[C@H]2O)CC1.Cl	–	28	–	–
CC1(C)Oc2c(C#N)cccc2[C@@H](N2CCCCC2)[C@@H]1O.Cl	33	5	–	–
CC(C)N[C@@H]1c2cc([N+](=O)[O-])ccc2OC(C)(C)[C@H]1O.Cl	36	–	–	Max fall in blood pressure [7]: 69 mmHg
CC1(C)Oc2ccc([N+](=O)[O-])cc2[C@@H](NCCO)[C@@H]1O.Cl	27	–	–	–
CC1(C)Oc2ccc(C#N)cc2[C@@H](N2CCCC2)[C@@H]1O.Cl	–	–	–	Max fall in blood pressure [3]: 43 mmHg; Inhibition [8]: 32%; Max fall in blood pressure [6]: 15 mmHg; Max fall in blood pressure [4]: 117 mmHg
CC1(C)Oc2ccccc2[C@@H](N2CCCC2)[C@@H]1O.Cl	46	–	10	–
CC1(C)Oc2ccc([N+](=O)[O-])cc2[C@@H](N2CCN(c3ccccc3)CC2)[C@@H]1O.Cl	–	10	–	–
CC1(C)Oc2ccc([N+](=O)[O-])cc2[C@@H](NCC2CC2)[C@@H]1O.Cl	13	–	–	–
CC1CCC(C)N1[C@@H]1c2cc([N+](=O)[O-])ccc2OC(C)(C)[C@H]1O.Cl (stereo not given in full)	–	–	26	–
CC(O)c1ccc2c(c1)[C@@H](N1CCCCC1)[C@H](O)C(C)(C)O2.Cl (stereo not given in full)	–	20	115	–
CC1(C)Oc2ccc3ccccc3c2[C@@H](N2CCCCC2)[C@@H]1O.Cl	4	–	–	–
CN(C)[C@@H]1c2cc([N+](=O)[O-])ccc2OC(C)(C)[C@H]1O.Cl	29	–	–	–
CC1(C)Oc2ccc([N+](=O)[O-])cc2[C@@H](N)[C@@H]1O.Cl	45	–	23	–
Cc1ccc2c(c1)[C@@H](N1CCCC1)[C@H](O)C(C)(C)O2.Cl	9	–	–	–
CC(=O)c1ccc2c(c1)[C@@H](N1CCCC1)[C@H](O)C(C)(C)O2.Cl	78	53	66	Max fall in blood pressure [4]: 39 mmHg
CC1(C)Oc2cccc([N+](=O)[O-])c2[C@@H](N2CCCCC2)[C@@H]1O.Cl	12	–	–	–
CC1(C)Oc2ccc([N+](=O)[O-])cc2[C@@H](N2CCOCC2)[C@@H]1O.Cl	70	23	55	–
CC1(C)Oc2ccc(N)cc2[C@@H](N2CCCC2)[C@@H]1O.Cl.Cl	6	–	–	–
CC1(C)Oc2ccc([N+](=O)[O-])cc2[C@@H](NCCN2CCCC2)[C@@H]1O.Cl.Cl	23	–	–	–
CC1(C)Oc2ccc([N+](=O)[O-])cc2[C@@H](N2CCCCCCC2)[C@@H]1O.Cl	–	53	82	Max fall in blood pressure [4]: 34 mmHg
NNc1nncc2ccccc12 [HYDRALAZINE]	–	113	–	Max fall in blood pressure [3]: 32 mmHg; Inhibition [8]: 40%; Max fall in blood pressure [4]: 65 mmHg
COC(=O)C1=C(C)NC(C)=C(C(=O)OC)C1c1ccccc1[N+](=O)[O-] [NIFEDIPINE]	–	–	–	Max fall in blood pressure [3]: 33 mmHg; Max fall in blood pressure [6]: 20 mmHg; Max fall in blood pressure [4]: 51 mmHg
